Active and inactive are the calls of the source. No cut-off for these calls is given here.
T1: Polyunsaturated fatty acid lipoxygenase ALOX15 (Homo sapiens, UniProt P16050)
T1 sequence (P16050 whole entry): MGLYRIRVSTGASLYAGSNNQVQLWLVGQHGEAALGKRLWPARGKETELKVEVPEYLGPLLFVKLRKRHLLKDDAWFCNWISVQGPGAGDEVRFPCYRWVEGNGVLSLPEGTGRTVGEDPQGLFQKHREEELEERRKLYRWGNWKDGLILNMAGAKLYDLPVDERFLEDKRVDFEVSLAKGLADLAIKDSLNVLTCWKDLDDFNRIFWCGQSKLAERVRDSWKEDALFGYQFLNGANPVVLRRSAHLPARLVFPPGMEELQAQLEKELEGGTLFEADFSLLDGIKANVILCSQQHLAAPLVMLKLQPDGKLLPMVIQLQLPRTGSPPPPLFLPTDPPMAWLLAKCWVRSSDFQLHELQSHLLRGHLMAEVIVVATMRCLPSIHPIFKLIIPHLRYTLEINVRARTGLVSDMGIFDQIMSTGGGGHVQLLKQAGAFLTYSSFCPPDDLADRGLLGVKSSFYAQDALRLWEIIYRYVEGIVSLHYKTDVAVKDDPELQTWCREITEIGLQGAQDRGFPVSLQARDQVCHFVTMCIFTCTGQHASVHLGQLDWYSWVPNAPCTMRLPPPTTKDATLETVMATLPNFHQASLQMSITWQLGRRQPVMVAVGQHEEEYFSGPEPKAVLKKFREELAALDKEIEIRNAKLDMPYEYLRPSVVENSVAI

T2: Polyunsaturated fatty acid lipoxygenase ALOX15 (Mus musculus) (UniProt P39654)
T2 sequence (whole entry): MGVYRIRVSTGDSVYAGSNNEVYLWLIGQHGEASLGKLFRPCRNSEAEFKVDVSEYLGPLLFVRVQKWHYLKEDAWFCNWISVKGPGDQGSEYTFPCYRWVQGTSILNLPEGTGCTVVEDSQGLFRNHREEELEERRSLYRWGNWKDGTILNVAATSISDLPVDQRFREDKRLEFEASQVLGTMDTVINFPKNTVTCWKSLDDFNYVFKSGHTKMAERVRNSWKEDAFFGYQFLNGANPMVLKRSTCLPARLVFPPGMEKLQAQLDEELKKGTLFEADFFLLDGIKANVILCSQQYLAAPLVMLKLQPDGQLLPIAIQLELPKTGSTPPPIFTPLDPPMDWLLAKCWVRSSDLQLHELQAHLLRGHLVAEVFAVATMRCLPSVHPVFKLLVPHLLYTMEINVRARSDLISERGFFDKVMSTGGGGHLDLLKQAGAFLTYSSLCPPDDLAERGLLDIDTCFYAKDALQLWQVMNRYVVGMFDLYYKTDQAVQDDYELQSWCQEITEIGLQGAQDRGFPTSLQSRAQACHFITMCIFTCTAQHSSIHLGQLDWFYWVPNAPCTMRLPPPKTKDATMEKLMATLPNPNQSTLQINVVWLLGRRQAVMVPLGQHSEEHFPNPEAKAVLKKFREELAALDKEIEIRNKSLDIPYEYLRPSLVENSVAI

B1: Polyunsaturated fatty acid lipoxygenase ALOX15 (Homo sapiens), P16050 (protein)
chain: T1 sequence (P16050 whole entry)

Assays:
[1] = molecular target: T1, Polyunsaturated fatty acid lipoxygenase ALOX15; assay: Inhibition of human 15-LOX-1 assessed as reduction in conversion of linoleic acid to 13(S)-HpODE incubated for 10 mins followed by linoleic acid addition by UV-absorbance analysis
[2] = molecular target: T2, Polyunsaturated fatty acid lipoxygenase ALOX15 (Mus musculus); assay: Inhibition of 15-LOX-1 in mouse HT22 cells assessed as inhibition of glutamate-induced lipid peroxidation at 1 uM incubated for 14 to 16 hrs by BODIPY 581/591 C11 staining based FACS analysis; format: cell-based; details: HT-22
How it was run: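 HT-22 cells were seeded at 5x10^4 per well and incubated overnight. They were then exposed to 4 mM glutamate in DMEM/10% FCS, with or without 10 µM test inhibitor or 1 µM PD146176, for 6-7 h or 14-16 h. Cells were stained with BODIPY 581/591 C11 at 2 µM final for 1 h at 37 °C. The red-to-green fluorescence shift was read by flow cytometry (488 nm excitation). At least 3 experiments were run, each in triplicate.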

[3] = molecular target: T2, Polyunsaturated fatty acid lipoxygenase ALOX15 (Mus musculus); assay: Inhibition of 15-LOX-1 in mouse HT22 cells assessed as protection against glutamate-induced cell death by measuring increase in cell viability at 1 uM cotreated with glutamate measured for 16 to 20 hrs by MTT assay; format: cell-based; details: HT-22, in the assay text read “14 to 16 hrs” for “16 to 20 hrs”
How it was run: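 HT-22 cells were seeded at 8x10^3 per well and incubated overnight. They were challenged with 4 mM glutamate in DMEM/10% FCS. Inhibitor was given either with glutamate (1-20 µM; PD146176 at 1 µM) or added at 5 or 10 µM 2, 4, 6 or 8 h after glutamate. After 14-16 h, MTT was added at 0.5 mg/mL for 1 h at 37 °C. Formazan was dissolved in DMSO and read at 570 nm minus 630 nm background, expressed relative to control. Three experiments were run with 6-8 replicates each.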

[4] = molecular target: T2, Polyunsaturated fatty acid lipoxygenase ALOX15 (Mus musculus); assay: Inhibition of 15-LOX-1 in mouse HT22 cells assessed as protection against glutamate-induced cell impedance at 1 uM cotreated with glutamate up to 16 hrs by real time cell viability assay; format: cell-based; details: HT-22
How it was run: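 HT-22 cells were seeded at 8x10^3 per well, incubated overnight, then given 4 mM glutamate. Inhibitor was either co-applied (1-20 µM; PD146176 at 1 µM) or added at 10 µM 2, 4, 6 or 8 h after glutamate. Impedance was recorded in real time for 16-20 h, with cell index normalized just before glutamate addition.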

[5] = compound: CCCCNC(=O)c1cc(-c2ccccc2)sc1N; assay: Competitive inhibition of human 15-LOX-1 assessed as apparent Km at 5 uM by Lineweaver-Burk plot analysis (reference value: 9.1 +/- 3.4 microM)
How it was run: (§1)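 Purified enzyme activity was read as UV absorbance at 234 nm of the product formed from linoleic acid substrate, in 96-well format. Substrate-dependence runs were done with and without inhibitor. Apparent Km and Vmax were derived from Lineweaver-Burk plots.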

[6] = compound: CCCCNC(=O)c1cc(-c2ccccc2)sc1N; assay: Competitive inhibition of human 15-LOX-1 assessed as apparent Km at 15 uM by Lineweaver-Burk plot analysis (reference value: 9.1 +/- 3.4 microM); how it was run: as §1

Row | Molecule | IC50 [1] [µM] | further results
1 | CCCCNC(=O)c1cc(-c2ccc(Br)cc2)sc1N | 50 to 71.1 | –
2 | CCCCN(CCCC)C(=O)c1cc(-c2ccccc2)sc1N | 50 to 152 | –
3 | CCCCNC(=O)c1c(N)sc(-c2ccccc2)c1C | > 50 | –
4 | CCCCNC(=O)c1c(N)sc(-c2ccccc2)c1CCCC | > 50 | –
5 | CCCCNC(=O)c1c(N)sc(-c2ccc(Cl)cc2)c1CCCC | > 50 | –
6 | CCCCn1c(=O)[nH]c2sc(-c3ccccc3)cc2c1=O | 50 to 67.3 | –
7 | CCCCNC(=O)c1cc(Cc2ccccc2)sc1N | 50 to 115 | –
8 | c1ccc2c(c1)SCc1c-2[nH]c2ccccc12 | – | inhibition [2]: Active; inhibition [3]: Active; inhibition [4]: Active
9 | CCCCNC(=O)c1cc(C)sc1N | 50 to 354 | –
10 | Nc1sc(-c2ccccc2)cc1C(=O)NCCCCc1ccccc1 | 50 to 81.7 | –
11 | CCCCCc1cc(C(=O)NCCCC)c(N)s1 | 50 to 61.4 | –
12 | CCCCNC(=O)c1cc(-c2ccc(Cl)cc2)sc1N | 50 to 519 | –
13 | CCCCNC(=O)c1cc(CCC)sc1N | 50 to 65.4 | –
14 | CCCCNC(=O)c1cc(CC)sc1N | 50 to 65.3 | –
15 | B1 | – | Km [5]: 14.2 µM; Km [6]: 38.2 µM

— ChEMBL document CHEMBL3871264, “Design of a novel thiophene inhibitor of 15-lipoxygenase-1 with both anti-inflammatory and neuroprotective properties” (Eur J Med Chem, 2016)
